In data set [1] the test system is RAW264.7. As to the kind of experiment: Antiinflammatory activity against LPS-activated mouse RAW264.7 cells assessed as reduction in IL6 mRNA expression at 3.1 uM preincubated with LPS for 24 hrs followed by compound addition and measured after 24 hrs by qRT-PCR analysis. It is filed as functional, cell-based. The method in brief:
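RAW 264.7 cells (DMEM, 10% FBS, 37 °C, 5% CO2) seeded at 1 × 10^5/well and held 4 h. LPS 1.0 μg/mL was added for 24 h, then medium was replaced with test agent (0.8, 1.6, 3.1 μM or 2.3, 4.6, 9.2 μM) for 24 h. TNF-α and IL-6 transcripts were quantified by real-time qPCR against GAPDH. Triplicates, mean ± SD.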
A general note: Quantitative PCR measures a nucleic acid by following its amplification.

For data set [2], the system named is RAW264.7. The experiment in a line: Antiinflammatory activity in mouse RAW264.7 cells assessed as inhibition of LPS-induced NO production at 0.8 to 3.1 uM measured after 24 hrs by griess reagent based assay. It is filed as functional, cell-based. The essentials: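 Murine RAW 264.7 macrophages, 1 × 10^5/well, 4 h settling, then LPS (1.0 μg/mL) for 24 h. Medium was swapped for test solutions (0.8–3.1 μM or 2.3–9.2 μM), or DXM 254.8 μM as positive control, for another 24 h. Secreted NO was measured by Griess assay; TNF-α and IL-6 by ELISA. Run in triplicate, mean ± SD.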
(Nitrite, measured by Griess reagent, commonly stands in for NO production.)

Data set [3] concerns RAW264.7. The experiment in a line: Inhibition of nitric oxide production in mouse RAW264.7 cells at 0.8 to 3.1 uM measured after 24 hrs by griess reagent based assay. In kind it is functional, cell-based.
Data set [4] is described as follows: Cytotoxicity against mouse RAW264.7 cells assessed as reduction in cell viability incubated for 24 hrs by MTT assay. In kind it is cell-based. The following applies: read-out: MNCC. The method in brief: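 MTT viability assay: RAW 264.7 cells seeded at 2.5 × 10^4 cells/well, cultured 12 h, then given five concentrations from serial dilution (up to 6.2 or 9.2 μM; final DMSO <1%) for 24 h. Viability was calculated relative to untreated blank control; n = 3, mean ± SD.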

Data set [5] concerns MDA-MB-231. The experiment in a line: Induction of apoptosis in human MDA-MB-231 cells assessed as necrotic cells at 17.3 uM incubated for 48 hrs by annexin V-FITC/PI based flow cytometric analysis (Rvb= 0.74%). In kind it is functional. A general note: In flow cytometry, cells or beads pass a laser one at a time.
Data set [6] has as its system MDA-MB-231. The experiment in a line: Induction of apoptosis in human MDA-MB-231 cells assessed as early apoptotic cells at 17.3 uM incubated for 48 hrs by annexin V-FITC/PI based flow cytometric analysis (Rvb= 0.24%). It is filed as functional.
For data set [7], the system named is MDA-MB-231. As to the kind of experiment: Induction of apoptosis in human MDA-MB-231 cells assessed as viable cells at 17.3 uM incubated for 48 hrs by annexin V-FITC/PI based flow cytometric analysis (Rvb= 96.21%). It is filed as functional. Conditions: MDA-MB-231, 48 h, read-out: Activity.
For data set [8], the system named is MDA-MB-231. The experiment in a line: Induction of apoptosis in human MDA-MB-231 cells assessed as necrotic cells at 12.4 uM incubated for 48 hrs by annexin V-FITC/PI based flow cytometric analysis (Rvb= 0.74%). It is filed as functional.
Data set [9] has as its system MDA-MB-231. As to the kind of experiment: Induction of apoptosis in human MDA-MB-231 cells assessed as early apoptotic cells at 12.4 uM incubated for 48 hrs by annexin V-FITC/PI based flow cytometric analysis (Rvb= 0.24%). It is filed as functional.
Data set [10] relates to MDA-MB-231. As to the kind of experiment: Induction of apoptosis in human MDA-MB-231 cells assessed as necrotic cells at 8.6 uM incubated for 48 hrs by annexin V-FITC/PI based flow cytometric analysis (Rvb= 0.74%). It is filed as functional.
The test system of data set [11] is MDA-MB-231. As to the kind of experiment: Induction of apoptosis in human MDA-MB-231 cells assessed as early apoptotic cells at 8.6 uM incubated for 48 hrs by annexin V-FITC/PI based flow cytometric analysis (Rvb= 0.24%). In kind it is functional.
Data set [12] concerns MDA-MB-231. The experiment in a line: Induction of cell cycle arrest in human MDA-MB-231 cells assessed as accumulation of cells at G2/M phase at 17.3 uM incubated for 48 hrs by PI/RNase staining based flow cytometric analysis (reference value: 10.4%). In kind it is functional. The method in brief:
(§1)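 Cell-cycle analysis: MDA-MB-231 cells were preincubated 24 h, then treated with 8.6, 12.4 or 17.3 μM for 48 h. Cells were pelleted, fixed in 75% ethanol at −20 °C overnight, and stained with PI/RNase for 15 min in the dark at ambient temperature. About 10 000 cells per well were analyzed by flow cytometry for DNA content.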

Data set [13] relates to MDA-MB-231. As to the kind of experiment: Induction of cell cycle arrest in human MDA-MB-231 cells assessed as accumulation of cells at S phase at 12.4 uM incubated for 48 hrs by PI/RNase staining based flow cytometric analysis (reference value: 39.2%). In kind it is functional. The essentials: as §1
The subject of data set [14] is HepG2. The experiment in a line: Antiproliferative activity against human HepG2 cells assessed as cell viability at 24.7 uM incubated for 48 hrs by methylene blue assay relative to control. In kind it is functional. Conditions: HepG2, 48 h, read-out: Activity. The method in brief:
(§2)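 MDA-MB-231, MCF-7, HepG2 and LNCaP cells were grown in DMEM; HCT-116 and LO-2 in RPMI-1640; all with 10% FBS at 37 °C, 5% CO2. Cells seeded at 1.5 × 10^5 cells/mL and incubated overnight (~12 h), then exposed to 6.2–30.9 μM or 23.1–185.0 μM (final DMSO <0.1%) for 48 h. Read by methylene blue staining; viability = Abs treated/Abs untreated × 100%, triplicate.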

The test system of data set [15] is MDA-MB-231. As to the kind of experiment: Antiproliferative activity against human MDA-MB-231 cells assessed as cell viability at 17.3 uM incubated for 48 hrs by methylene blue assay relative to control. In kind it is functional. The following applies: MDA-MB-231, 48 h, read-out: Activity. The method in brief: as §2
Data set [16] has as its system L02. The experiment in a line: Cytotoxicity against human LO2 cells assessed as reduction in cell viability at 6.2 to 30.9 uM incubated for 48 hrs by methylene blue assay. It is filed as cell-based. The following applies: l02, 48 h. The method in brief:
as §2

Data set [17] concerns MDA-MB-231. As to the kind of experiment: Induction of cell cycle arrest in human MDA-MB-231 cells assessed as increase in accumulation of cells at G0/G1 phase incubated for 48 hrs by PI/RNase staining based flow cytometric analysis. It is filed as functional. The essentials:
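Cells grown 24 h in DMEM/10% FBS at 37 °C, 5% CO2, then exposed 48 h to 8.6, 12.4 or 17.3 μM. Pelleted, fixed in 75% ethanol at −20 °C overnight, stained with PI-containing RNase 15 min in the dark at ambient temperature. About 10 000 cells per well analysed by flow cytometry. Triplicate, mean ± SD.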

For data set [18], the system named is MDA-MB-231. As to the kind of experiment: Induction of mitochondrial membrane potential loss in human MDA-MB-231 cells assessed as cell population with intact mitochondrial membrane potential by measuring red fluorescence at 12.4 uM incubated for 48 hrs by JC1 staining based flow cytometric analysis (reference value: 92.04%). It is filed as functional. The method in brief:
(§3)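 MDA-MB-231 cells in DMEM/10% FBS exposed 48 h to 0, 8.6, 12.4 or 17.3 μM. Harvested cells stained with JC-1 for 15 min in the dark, then analysed by flow cytometry. Excitation 488 nm; green emission read at 525 nm, red at 590 nm. Output given as percent green-to-red fluorescence intensity ratio. Triplicate, mean ± SD.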

For data set [19], the system named is MDA-MB-231. The experiment in a line: Induction of mitochondrial membrane potential loss in human MDA-MB-231 cells cell population with mitochondrial membrane potential collapse by measuring green fluorescence at 12.4 uM incubated for 48 hrs by JC1 staining based flow cytometric analysis (reference value: 7.96%). It is filed as functional. The essentials: as §3

The test system of data set [20] is MDA-MB-231. As to the kind of experiment: Induction of mitochondrial membrane potential loss in human MDA-MB-231 cells assessed as cell population with intact mitochondrial membrane potential by measuring red fluorescence at 17.3 uM incubated for 48 hrs by JC1 staining based flow cytometric analysis (reference value: 92.04%). In kind it is functional. The method in brief:
as §3

Experimental findings from ChEMBL document CHEMBL4414566, “Cytotoxicity and Anti-inflammatory Properties of Apigenin-Derived Isolaxifolin” (J Nat Prod, 2019) are described below.

Activity calls are given as the source filed them. No cut-off for these calls is given here.

For the molecule `CC(C)=CCc1c2c(c(O)c3c(=O)cc(-c4ccc(O)cc4)oc13)C=CC(C)(C)O2` [LAXIFOLIN], the result in [1] was Active. Besides, the inhibition result in data set [2] and in data set [3] was “Active” throughout. Besides, the MNTC at 24 h in [4] stood at 3.1 µM. The Activity in data set [5] came out at 5.57%; in data set [6] it was 0.96%; in data set [8], 1.19%; in data set [9], 0.58%; in data set [10], 1.04%; in data set [11], 0.87%. Further, the Activity in [12] is 9.87%; in [13] it was 28.2%; in [16] it was “Non-Toxic”; in data set [17], “Dose-dependent effect”; in data set [18], 84.3%; in data set [19], 15.7%. Moreover, the Activity in data set [20] was 73.25%. Also, the viability at 17.3 µM in [7] came out at 68.9%; in data set [15], 20%. Moreover, the viability at 24.7 µM in data set [14] amounted to 20%.
